Active and inactive are the calls of the source.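 Rule for the calls, unless noted: active = inhibition at or above 50% relative to wild type and mutant plate controls; inactive = inhibition below 50%.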

Experiment [1] can be described thus: inhibitors of TNFa-induced NFkB p65 translocation, primary screen, imaging, HUVEC, MLSMR starter and 10KST1 sets (AID 438;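 active = inhibition above 20% together with a positive visual image hit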;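 note: compound added about 3h40 before a 20 min TNFalpha stimulation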;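 for inhibition: signal is the nuclear over cytoplasmic p65 intensity ratio per well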). The conditions noted are these: HUVEC TNFa-induced p65 nuclear translocation; cell count: measured here: nuclei count (cytotoxicity indicator), at 2.08 µM; inhibition: at 2 µM, stronger effect = higher value, 0% TNFa-plus-vehicle, 100% no-TNFa wells.

Experiment [2] is described as follows: endothelial E-selectin expression blockers – imaging, HUVEC, immunofluorescence, MLSMR starter and 10KST1 sets, primary screen (AID 487;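 active = visually confirmed hit in the image check and inhibition above 20%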;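 for inhibition: signal is fraction of cell area covered by stained E-selectin grains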;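 for nuclei count: 100% = median nuclei count of all wells on the same plate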). To be noted: HUVEC TNFalpha-induced E-selectin immunofluorescence imaging, at 2 µM; inhibition: stronger effect = higher value; nuclei count: measured here: cell number, toxicity.
Experiment [3] in a line: Primary imaging screen for DUSP6 inhibitors that restore phospho-Erk in transfected HeLa cells, chemical complementation (AID 609;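 active = compounds giving at least 50% inhibition in the cell-based MKP-3 phosphatase rescue imaging test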;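 for inhibition: phospho-Erk level distribution per well compared with pooled transfected vehicle control wells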). The conditions noted are these: HeLa MKP-3 transfected, phospho-Erk imaging KS statistic, at 10 µM, cells stimulated with TPA for 15 min.
Experiment [4] deals with Dual specificity protein phosphatase 6 (Homo sapiens) (UniProt Q16828). Described as above. To be noted: HeLa MKP-3 transfected, phospho-Erk imaging KS statistic; at 10 µM; stronger effect = higher value; cells stimulated with TPA for 15 min.
In experiment [5] the target is Voltage-gated potassium channel subunit beta-2 (Rattus norvegicus) (UniProt P62483). Nature of the experiment: inhibitors of rat Kvbeta2 reductase activity – biochemical, NADPH fluorescence, primary screen (AID 622;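 active = fluorescence slope higher than the sample average by over 3 SD, cut at about -0.22 in these data, passing the limit was not always enough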;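 note: slope of raw intensity against log time taken from 70 to 1610 s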). To be noted: recombinant KvBeta, 4-cyanobenzaldehyde reduction, at 10 µM, stronger effect = higher value.
Experiment [6] has the same target. Nature of the experiment: enhancers of rat Kvbeta2 NADPH turnover – biochemical, NADPH fluorescence, primary screen (AID 623;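 active = NADPH fluorescence slope more negative than the mean of all samples by about 3 SD, 99.7% confidence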;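 note: fluorescence intensity change per second fitted from 20 to 320 s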). To be noted: Recombinant KvBeta, NADPH fluorescence decrease slope, 10 min; at 10 µM; stronger effect = lower value.
Experiment [7] addresses Alpha-2C adrenergic receptor (Homo sapiens) (UniProt P18825). As to the kind of experiment: compounds altering alpha2C-coupled GIRK flux – cell-based, HEK293 alpha2C/GIRK1/2, thallium flux, primary screen (AID 624;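 active = fluorescence slope after compound addition differing from the mean of all screened samples at 99.7% confidence, in either direction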;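 note: slope of fluorescence ratio to pre-addition baseline per second over 15 to 24 s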). To be noted: thallium flux BTC fluorescence, at 10 µM, actives lie on both sides.
Experiment [8] can be described thus: inhibitors of larval lipid processing in zebrafish, primary screen, whole organism, PED6 fluorescence, gall bladder and intestine (AID 686;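 active = a full or partial loss of lipid-probe fluorescence in the fish gall bladder, intestine or both, judged by eye; inactive = no fluorescence loss, or compound toxic to the fish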;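 note: larvae 5 to 7 days old with five fish per well; signal comes from phospholipase A2 cleavage of quenched PED6 carried via bile; overnight exposure to compound and PED6 before scoring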). The conditions noted are these: Zebrafish larvae PED6 lipid processing, fluorescence scoring; screened at 20 µM (by protocol). The method in brief:
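Also added: quenched phospholipase substrate PED6, 100 nM final, ingested by larvae; System: zebrafish larvae, 5-7 d; Quantity: 5 larvae per well; Compound: 20 µM single dose; Schedule: overnight compound and PED6 incubation; Read-out: visual per-well fluorescence inhibition score; Measured by: By-eye fluorescence microscopy; Medium: E3.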

Experiment [9] in a line: loss of swimming-algae plug formation – whole organism, Chlamydomonas reinhardtii, WT vs cilia-less mutant, absorbance, 96-well, primary screen (AID 463189).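 Note: 0% = wild type cc124 cells in DMSO and 100% = ciliumless bld1 mutant cells.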 The conditions noted are these: Chlamydomonas reinhardtii gravitaxis, OD600 absorbance, 2 days; at 10 µM; stronger effect = higher value.
Where [10] appears, read: measured here: cell density z-score.
Setting [11] is: measured here: nuclear c-Myc green intensity z-score.
Where [12] appears, read: measured here: nuclear pErk red intensity z-score, stronger effect = higher value.

Sequence of Voltage-gated potassium channel subunit beta-2 (Rattus norvegicus) (P62483 whole entry, looked up): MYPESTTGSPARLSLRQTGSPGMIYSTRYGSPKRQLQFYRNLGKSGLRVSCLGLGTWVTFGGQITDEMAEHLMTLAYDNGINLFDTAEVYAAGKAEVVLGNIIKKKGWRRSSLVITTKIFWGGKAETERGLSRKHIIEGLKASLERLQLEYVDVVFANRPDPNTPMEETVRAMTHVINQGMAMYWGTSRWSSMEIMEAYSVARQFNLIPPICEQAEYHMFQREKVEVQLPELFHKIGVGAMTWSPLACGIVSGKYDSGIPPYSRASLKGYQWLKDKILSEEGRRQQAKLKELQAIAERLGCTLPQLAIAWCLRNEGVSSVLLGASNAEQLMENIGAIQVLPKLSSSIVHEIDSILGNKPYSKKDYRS
Sequence of Alpha-2C adrenergic receptor (Homo sapiens) (P18825 whole entry, looked up): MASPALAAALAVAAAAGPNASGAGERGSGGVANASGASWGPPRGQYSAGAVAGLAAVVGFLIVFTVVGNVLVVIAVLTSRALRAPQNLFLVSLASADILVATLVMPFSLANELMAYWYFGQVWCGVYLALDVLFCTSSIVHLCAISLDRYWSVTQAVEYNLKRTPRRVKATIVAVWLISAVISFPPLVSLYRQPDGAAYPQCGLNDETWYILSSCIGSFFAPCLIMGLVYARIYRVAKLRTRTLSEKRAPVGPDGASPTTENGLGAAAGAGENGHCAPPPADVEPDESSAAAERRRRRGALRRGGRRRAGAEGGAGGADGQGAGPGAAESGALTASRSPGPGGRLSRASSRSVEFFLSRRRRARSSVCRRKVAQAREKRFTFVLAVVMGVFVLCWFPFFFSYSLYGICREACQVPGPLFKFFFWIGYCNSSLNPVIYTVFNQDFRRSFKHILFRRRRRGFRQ
Sequence of Dual specificity protein phosphatase 6 (Homo sapiens) (Q16828 whole entry, looked up): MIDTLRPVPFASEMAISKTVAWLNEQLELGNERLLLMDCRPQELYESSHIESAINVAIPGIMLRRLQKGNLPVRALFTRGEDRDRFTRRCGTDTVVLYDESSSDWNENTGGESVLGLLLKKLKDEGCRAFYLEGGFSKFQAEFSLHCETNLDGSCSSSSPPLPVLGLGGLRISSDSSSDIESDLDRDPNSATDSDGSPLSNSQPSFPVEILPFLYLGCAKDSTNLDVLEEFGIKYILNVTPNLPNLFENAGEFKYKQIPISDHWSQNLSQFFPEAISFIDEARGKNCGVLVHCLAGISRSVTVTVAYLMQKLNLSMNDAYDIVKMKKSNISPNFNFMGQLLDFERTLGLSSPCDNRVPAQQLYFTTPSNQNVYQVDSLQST

For the compound `O=C(C1=C(O)C(=O)N(CCN2CCOCC2)C1c1cccnc1)c1cc2ccccc2o1` (stereo unspecified), in [1], the cell count was 451. The inhibition in experiment [1] was 4.1% (inactive); in experiment [2], -45.7% (inactive); in experiment [4], 15% (inactive); in experiment [9], -5.22% (inactive). The same compound had a nuclei count in [2] of 168%. Besides, the z-score in experiment [3] (setting [10]) was -0.44; in experiment [3] (setting [11]) it was 2.22; in [3] (setting [12]), 0.434. For the same compound, the fluorescence slope in experiment [5] is -0.41 (inactive). The NADPH fluorescence slope in experiment [6] is -6.5e-05 (inactive). In addition, in experiment [7], the slope is 0.00612 (inactive). For the same compound, the call in experiment [8] was inactive.

Regarding `C=CCOC(=O)C(C#N)c1nc2ccccc2nc1N1CCC(C(=O)OCC)CC1` (stereo unspecified), the cell count in experiment [1] is 486. The inhibition in experiment [1] is -17.7% (inactive); in experiment [2], -58.1% (inactive); in experiment [4], -6.06% (inactive); in experiment [9], 13.6% (inactive). The same compound had a nuclei count in [2] of 138%. In addition, the figures for the z-score in experiment [3] (setting [10]), in experiment [3] (setting [11]) and in experiment [3] (setting [12]) were 0.17, 0.218 and -0.151, respectively. Also, the fluorescence slope in experiment [5] is -0.471 (inactive). The NADPH fluorescence slope in [6] was -6.3e-05 (inactive). The slope in experiment [7] was 0.00188 (inactive). In addition, the compound was classed as inactive in experiment [8].

With `CNC(=O)Nc1cccc(NC(=O)NC)n1`, the cell count in [1] was 351. Besides, the inhibition in experiment [1] is -2.8% (inactive); in experiment [2], -90.3% (inactive); in experiment [4], 11.4% (inactive); in experiment [9], -3.2% (inactive). In experiment [2], this compound yielded a nuclei count of 164%. The z-score was 0.612 in experiment [3] (setting [10]), 0.757 in experiment [3] (setting [11]) and -1.65 in experiment [3] (setting [12]). Also, in experiment [5], the fluorescence slope was -0.456 (inactive). In experiment [6], the NADPH fluorescence slope is -0.000144 (inactive). Besides, the slope in experiment [7] is 0.00525 (inactive). Moreover, in experiment [8], the result was inactive.

For `O=C(C1=C(O)C(=O)N(CCCN2CCOCC2)C1c1ccccn1)c1cccs1` (stereo unspecified), the cell count in [1] was 506. Also, the inhibition in experiment [1] is -11.2% (inactive); in experiment [2] it was -117% (inactive); in [4], -3.5% (inactive); in [9], -6.32% (inactive). Further, the nuclei count in experiment [2] is 136%. Further, the z-score in [3] (setting [10]) was -1.2; in experiment [3] (setting [11]) it was -0.158; in [3] (setting [12]), 2.08. Moreover, in [5], the fluorescence slope is -0.495 (inactive). Also, in experiment [6], the NADPH fluorescence slope is -5.5e-05 (inactive). Moreover, the slope in experiment [7] was 0.00674 (inactive). In experiment [8], the compound was classed as inactive.

On to `Cn1c(N2CCOCC2)nc2c1c(=O)n(Cc1ccc(Cl)c(Cl)c1)c(=O)n2C`, for which, in experiment [1], the cell count came to 616. Moreover, the inhibition in experiment [1] was -1.9% (inactive); in experiment [2], -39.8% (inactive); in [4], 2.46% (inactive); in [9] it was 24.4% (inactive). Moreover, in experiment [2], the nuclei count was found to be 146%. Further, the z-score in experiment [3] (setting [10]) was -0.645; in experiment [3] (setting [11]) it was 0.0379; in [3] (setting [12]), -0.103. For the same compound, in experiment [5], the fluorescence slope was -0.474 (inactive). Besides, the NADPH fluorescence slope in experiment [6] is -0.000203 (inactive). In [7], the slope is 0.00465 (inactive). In addition, in [8], the result was inactive.

`CCn1cc(C(=O)NCC2CCCO2)c(=O)c2cc(F)c(N3CCN(C)CC3)cc21` (stereo unspecified): in experiment [1], the cell count was 570. For the same compound, the inhibition in experiment [1] is -6.7% (inactive); in [2], -14.6% (inactive); in [4], 1.75% (inactive); in experiment [9] it was 4.63% (inactive). In [2], this compound registered a nuclei count of 188%. Moreover, the z-score in experiment [3] (setting [10]) is -0.305; in [3] (setting [11]), -1.21; in [3] (setting [12]), 2. Also, the fluorescence slope in experiment [5] was -0.388 (inactive). For the same compound, in experiment [6], the NADPH fluorescence slope was -2.9e-05 (inactive). In addition, the slope in experiment [7] is 0.00486 (inactive). Also, in experiment [8], the call was inactive.

`COc1ccccc1N(O)C1CC(=O)N(c2ccc(F)cc2)C1=O` (stereo unspecified): the cell count in [1] came to 304. The inhibition was -7.6% (inactive) in experiment [1], -18.5% (inactive) in experiment [2], 13.4% (inactive) in experiment [4] and -1.02% (inactive) in [9]. In addition, the nuclei count in experiment [2] came out at 92%. The z-score in [3] (setting [10]) is -1.81; in experiment [3] (setting [11]), 1.54; in experiment [3] (setting [12]), 0.452. Also, in experiment [5], the fluorescence slope was -0.46 (inactive). For the same compound, in experiment [6], the NADPH fluorescence slope is -0.000168 (inactive). Also, the slope in experiment [7] was 0.00806 (inactive). Further, the compound was called inactive in [8].

The inhibition is the change of the read-out against control, counted positive when it falls.

The values are drawn from PubChem BioAssay.
